Source: PubChem
Mdm2 MdmX PPI – inhibitors of human Mdm2-MdmX association, primary screen, cell-based, luminescence, split luciferase, SaOS-2, uHTS | actives 3% (n = 330,000) | SaOS-2 split-luciferase Mdm2/MdmX complementation | inhibition, % at 8 µM | Protein Mdm4 (Homo sapiens) + E3 ubiquitin-protein ligase Mdm2 (Homo sapiens), … | AID 485346, 2010;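 active = inhibition of at least 50% at 8 µM in the primary screen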
UPR XBP1 act – activators of adaptive XBP1 UPR arm, primary screen, cell-based, CHO-XBP1 luciferase reporter, luminescence, uHTS; IRE1-XBP1 UPR activation; percent of tunicamycin response, DMSO as zero; actives 0.33% (n = 330,000); AID 463104, 2010; activation, % at 20 µM;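 active = versus positive control, 20 µM dose yields 30% or more activation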;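 also: 100% = tunicamycin at 10 µg/mL and 0% = DMSO only wells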
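Material: IRE1-XBP1 luciferase reporter CHO line / Quantity: one thousand reporter cells per well / Buffer or medium: F12 with 10% serum / Compound: 20 µM single concentration, DMSO 1% / Times: 6 h treatment, 37 °C / Detection: Steady-Glo luciferase glow luminescence, 10 min after reagent addition / Benchmarks: tunicamycin high, DMSO low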
B2AR ag – beta2AR agonists driving receptor internalization, primary screen, cell-based, FAP fluorogen, flow cytometry. actives 0.43% (n = 340,000). Am2.2-beta2AR cells. response, % (concentration not given with the values). AID 504454, 2011. Beta-2 adrenergic receptor (Homo sapiens), P07550;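 active = response above a set limit, near 3 SD of response in nonfluorescent compounds, cut at about 42% in these data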
CHOP UPR activ – activators of apoptotic CHOP UPR arm, primary screen, cell-based, CHO-CHOP luciferase reporter, luminescence, uHTS. UPR activation; percent of tunicamycin response over DMSO baseline. activation, % at 10 µM. actives 0.34% (n = 330,000);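 active = at 10 µM dose, activation of 40% or more, normalized to positive control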;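 also: 100% = tunicamycin at 10 µg/mL and 0% = DMSO alone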
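Dosing – one dose, 10 µM in 0.5% DMSO · System – CHO-CHOP cells, stable luciferase reporter of PERK-eIF2a-CHOP signalling · Input – 500 cells/well · Control set – tunicamycin 10 µg/mL final as positive, DMSO-only wells as negative · Timing – 6 h compound treatment, 37 °C · Measure – % activation vs tunicamycin · Technique – luminescence read with Steady-Glo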
Dynein transport – inhibitors of GR-EGFP nuclear translocation, primary screen, dynein cargo transport inhibitor project, imaging, high-content, 3617.4 mouse cells. test concentration mostly 20 µM; stimulated with dexamethasone, 1 µM; hits give low values. z-score, hits read low. actives 0.47% (n = 220,000);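 active = plate z-score of nuclear minus cytoplasmic receptor signal below a set negative limit, without overly bright fluorescence or cell loss, cut at about -3.5 in these data, passing the limit was not always enough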;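 also: z-score of nuclear minus cytoplasmic ring GR-EGFP intensity difference per well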
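Buffer or medium: tetracycline-free induction medium containing charcoal-stripped FBS / Reagent: dexamethasone agonist, 1.0 µM final, for 30 min / Technique: automated 10x imaging of fixed Hoechst-stained cells / Times: induction 48 h, compound 1 h, agonist 30 min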
Mdm2 ligase inh – MDM2-luciferase reporter signal enhancers, primary screen, MDM2 E3 ligase inhibitor project, cell-based, luminescence, 1536-well; E3 ubiquitin-protein ligase Mdm2 (Homo sapiens), Q00987; cell-based MDM2 ubiquitination luciferase reporter, 2 h; 0 = plate control, 100 = twice control, blank-subtracted; signal enhancement, % at 5 µM; actives 0.11% (n = 210,000); AID 1230, 2008;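 active = signal enhancement of 30% or more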;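 also: luminescence tracks abundance of the self-degrading MDM2-luciferase fusion protein; higher signal means inhibition of MDM2 E3 ligase activity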
Target sequence (Q00987 whole entry, looked up, the tested form may be a part): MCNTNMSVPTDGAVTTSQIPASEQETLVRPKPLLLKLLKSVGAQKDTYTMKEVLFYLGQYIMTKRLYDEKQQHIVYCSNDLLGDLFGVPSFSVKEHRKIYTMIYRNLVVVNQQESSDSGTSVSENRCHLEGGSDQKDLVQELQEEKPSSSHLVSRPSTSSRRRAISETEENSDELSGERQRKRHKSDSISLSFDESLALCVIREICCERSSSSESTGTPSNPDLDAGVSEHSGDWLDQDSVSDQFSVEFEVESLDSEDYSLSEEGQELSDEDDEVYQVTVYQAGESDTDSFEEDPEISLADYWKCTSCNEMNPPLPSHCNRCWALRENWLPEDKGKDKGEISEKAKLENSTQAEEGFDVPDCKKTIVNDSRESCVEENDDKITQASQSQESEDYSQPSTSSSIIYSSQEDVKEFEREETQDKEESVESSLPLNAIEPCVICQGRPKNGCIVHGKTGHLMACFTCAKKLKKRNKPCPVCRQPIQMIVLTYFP
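Assay system: stable mammalian line carrying autodegrading MDM2–luciferase fusion reporter; amount: 2000 cells seeded into each well; buffer or medium: DMEM; benchmarks: plate control and blank wells; signal: luciferase luminescence; timing: 2 h compound exposure at 37 °C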
Mdm2 MdmX conf – Mdm2-MdmX complex disruptors, retested hits, confirmation, luminescence, single concentration | shares compounds with Mdm2 MdmX PPI | Mdm2-MdmX binding, luminescent assay | inhibition, % at 8 µM | actives 55% (n = 10,000) | AID 489028, 2010; in the data active = inhibition above about 40%
FLuc counter – full-length luciferase signal inhibition, confirmation, counter-screen for Mdm2/MdmX interaction inhibitor project, cell-based, single concentration, SaOS-2. shares compounds with Mdm2 MdmX PPI. SaOS-2 full-length luciferase counterscreen, luminescence. inhibition, % at 8 µM. actives 77% (n = 6,200). AID 504607, 2011;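 active = mean inhibition at 8 µM reaching about 37%, which flags the compound as non-specific, limit read from the data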;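 also: p53-null SaOS-2 cells with luciferase driven by a doxycycline-inducible promoter; compound on cells about two nights before reading with doxycycline added after day one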
Numbers without * were called inactive; . = no result shown. Hits are enriched below; roughly 3.7% of the tested compounds scored in any of these assays.

SMILES	Mdm2 MdmX PPI	UPR XBP1 act	B2AR ag	CHOP UPR activ	Dynein transport	Mdm2 ligase inh	Mdm2 MdmX conf	FLuc counter
O=C(OCC(=O)N1CCC(Cc2ccccc2)CC1)c1cncc(Br)c1	3	-3	-1	1	.	.	.	.
O=C(O)C1=C(C(=O)O)C2C=CC1C2	.	.	-3	.	.	.	.	.
O=C1C(N2CCOCC2)=C(n2nnc3ccccc32)C(=O)c2ccccc21	73*	-5	-3	4	-0.38	-12	33	.
O=C(Nc1cc(Cl)ccc1Cl)c1ccc(-c2ccccc2)cc1	2	5	3	4	0.16	-7	.	.
FC(F)(F)c1cccc(NC(=S)NCc2ccc(Cl)cc2)c1	83*	-1	4	-1	0.75	-12	22	.
CCN(c1ccccc1)S(=O)(=O)c1ccc(Cl)c(NC(=O)c2ccc(=O)[nH]n2)c1	53*	-3	-1	0	.	.	-3	.
CN(C)c1ccc(/C=C(/NC(=O)c2ccccc2)C(=O)N2CCCC2)cc1	-1	-2	2	-1	.	.	.	.
COCc1cc(=O)n2[nH]cc(-c3ccsc3)c2n1	12	0	0	-2	.	.	.	.
Cc1ccc(-c2cc(C(F)F)n3ncc(C(=O)Nc4ccc(S(=O)(=O)Nc5ccccc5C)cc4)c3n2)cc1	54*	-1	-3	0	0.79	-16	23	.
CC(OC(=O)CNC(=O)c1sc2ccccc2c1Cl)C(=O)NC1(C#N)CCCCC1 (centres undefined)	-2	2	8	1	.	.	.	.
O=C(N/N=C/c1cc(Br)ccc1O)c1cccc(N2CCCC2=O)c1	54*	-2	-3	0	0.29	-2	65*	31
CCN(CC)S(=O)(=O)c1ccc(S(=O)(=O)N2CCC(C(=O)NC3CCN(Cc4ccccc4)CC3)CC2)cc1	70*	-1	-4	-1	.	.	12	.
CC(=O)Nc1ccc(/C(C)=N/Nc2nc(Nc3cccc4ccccc34)nc(N3CCOCC3)n2)cc1	54*	0	11	3	-0.26	-19	28	.
CCN1CCN(CCOc2cccc(Oc3ccccc3)c2)CC1	-9	0	-2	1	0.036	-8	.	.
Oc1ccc(CNc2ccccc2F)c2cccnc12	89*	4	-2	4	-0.45	-6	85*	31
CC(C)NC(=S)N=Nc1c(O)[nH]c2ccc(C(C)C)cc12	55*	0	-3	-2	-0.67	-19	36	51*
O=[N+]([O-])c1nn(-c2ccc3c(c2)OCCO3)n(O)c1=Nc1ccccc1	91*	-3	4	-7	-0.31	-28	95*	53*
COc1ccc(CNC(=O)COc2ccc(F)cc2)cc1	25	-1	-2	-1	0.086	5	.	.
CC(=O)c1ccc(NC(=O)CCS(=O)(=O)c2ccc3c(c2)n(C)c(=O)c(=O)n3C)cc1	7	-3	6	-3	.	.	.	.
Cc1cccc([C@@H]2[C@@H]3C(=O)N(Cc4ccccc4)C(=O)[C@@H]3[C@]3(Cc4ccc(Cl)cc4)C(=O)N(c4ccc(Br)cc4)C(=O)N23)c1	90*	1	-3	0	.	.	99*	49*
Cc1ccc(Cl)cc1NC(=O)COC(=O)c1ccccc1O	24	-3	-12	-1	0.25	-10	.	.
COc1cc2c(cc1OC)CN(C(=O)/C=C/c1ccccc1[N+](=O)[O-])CC2	61*	-1	-2	1	.	.	53*	86*
N=c1n(CCN2CCCCC2)c2ccccc2n1CC(=O)c1cccc([N+](=O)[O-])c1	73*	4	-1	0	.	.	15	.
C=CCNC(=S)Nc1sc2c(c1C(=O)OCC)CCN(C(=O)OCC)C2	5	-3	2	0	1.2	-11	.	.
O=C(NC1CCN(Cc2ccccc2)CC1)C1CCN(S(=O)(=O)c2cccc([N+](=O)[O-])c2)CC1	10	2	8	-1	.	.	.	.
SMILES	Mdm2 MdmX PPI	UPR XBP1 act	B2AR ag	CHOP UPR activ	Dynein transport	Mdm2 ligase inh	Mdm2 MdmX conf	FLuc counter
O=c1cc(-c2ccc(O)cc2)oc2ccc3ccccc3c12	68*	-9	15	-10	.	.	66*	75*
O=C(NNC(=O)C1CCC1)c1ccc(Br)cc1	-10	2	0	-1	.	.	.	.
C[C@@H]1CC=C[C@H]2[C@H]1C(=O)N(Cc1ccccc1)[C@H]2c1ccc2ccccc2c1Br	84*	3	-2	22	-0.38	-17	27	.
CCN(C[C@H]1N[C@@](CC)(C(=O)OC)[C@H]2C(=O)N(Cc3ccccc3)C(=O)[C@@H]12)C(=O)Nc1ccc(C)cc1	19	1	-3	1	.	.	.	.
COc1cc(OC)c(C2=NOC(C(=O)NCc3cccs3)C2)cc1Cl (centres undefined)	54*	2	-4	2	-0.96	-6	51*	59*
CC(C)(C)c1ccc(C(=O)N2CCC(C(=O)NC3CCCCCC3)CC2)cc1	8	4	2	3	.	.	.	.
CCN1C(=NCCCCO)N[C@@H](c2cccc(C(F)(F)F)c2)C(C(=O)OC)=C1C	16	0	-2	-1	.	.	.	.
CC(C)(C)c1ccc(C(=O)Nc2ccc(NC(=O)c3ccco3)cc2)cc1	51*	4	10	4	-0.34	-22	16	.
Oc1cc(NCc2ccc(F)cc2)cc2cccnc12	56*	17	4	14	.	.	17	.
CCCCN1CC(=O)N2[C@H](c3ccc(OC)cc3)[C@@H]3C(=O)N(CC)C(=O)[C@@H]3[C@]2(C)C1=O	21	-1	2	0	.	.	.	.
COc1ccc(-c2cc(C(=O)N(C)Cc3ccccc3F)c3ccccc3n2)cc1OC	70*	-6	11	1	.	.	39	105*
CNCc1ccccc1Sc1cccc2ccccc12	34	0	11	0	-0.17	-3	.	.
